Activity calls are given as the source filed them. The rule behind the calls is not given here.
Experiments:
[1] = test system: Hepatitis C virus; assay: Antiviral activity against wild type Hepatitis C virus genotype 1a harboring C316Y mutant infected in human HuH7 cells assessed as inhibition of viral replication after 48 hrs by luciferase reporter gene assay; assay type: functional, organism-based, Hepacivirus hominis; settings: subtype 1a, Huh-7, 48 h
[2] = Bioavailability in Sprague-Dawley rat at 1 mg/kg, iv and 5 mg/kg, po; assay type: ADME, organism-based; settings: in vivo
[3] = Clearance in Sprague-Dawley rat at 1 mg/kg, iv and 5 mg/kg, po; assay type: ADME, organism-based; settings: in vivo
[4] = Inhibition of C-terminal 6xHis-tagged Hepatitis C virus genotype 1b BK NS5B Cdelta21 RNA dependent RNA polymerase L47Q/F101Y/[…] mutant after 30 mins in presence of [alpha-33P]; design: species or system Hepatitis C virus (isolate BK)
[5] = test system: Hepatitis C virus; assay: Antiviral activity against wild type Hepatitis C virus genotype 1b harboring C316N mutant infected in human HuH7 cells assessed as inhibition of viral replication after 48 hrs by luciferase reporter gene assay; assay type: functional, organism-based, Hepacivirus hominis; settings: Huh-7, 48 h
[6] = test system: Hepatitis C virus; assay: Antiviral activity against wild type Hepatitis C virus genotype 1b infected in human HuH7 cells assessed as inhibition of viral replication after 48 hrs by luciferase reporter gene assay; assay type: functional, organism-based, Hepacivirus hominis; settings: Huh-7, 48 h
Method in brief: (§1)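 Replicon-based readout (stable and transient replicon formats) in place of virus infection, with compound present for 2 days before EC50 determination.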

[7] = test system: Hepatitis C virus; assay: Antiviral activity against wild type Hepatitis C virus genotype 1a infected in human HuH7 cells assessed as inhibition of viral replication after 48 hrs by luciferase reporter gene assay; assay type: functional, organism-based, Hepacivirus hominis; settings: subtype 1a, Huh-7, 48 h; method in brief: as §1
[8] = test system: Hepatitis C virus; assay: Antiviral activity against wild type Hepatitis C virus genotype 1b harboring S365T mutant infected in human HuH7 cells assessed as inhibition of viral replication after 72 hrs by Bright-glo luciferase reporter gene assay; assay type: functional, organism-based, Hepacivirus hominis; settings: Huh-7, 72 h
[9] = test system: Hepatitis C virus; assay: Antiviral activity against wild type Hepatitis C virus genotype 1b harboring C316F mutant infected in human HuH7 cells assessed as inhibition of viral replication after 72 hrs by Bright-glo luciferase reporter gene assay; assay type: functional, organism-based, Hepacivirus hominis; settings: Huh-7, 72 h
[10] = test system: Hepatitis C virus; assay: Antiviral activity against wild type Hepatitis C virus genotype 1b harboring C316Y mutant infected in human HuH7 cells assessed as inhibition of viral replication after 72 hrs by Bright-glo luciferase reporter gene assay; assay type: functional, organism-based, Hepacivirus hominis; settings: Huh-7, 72 h
[11] = Stability of the compound; assay type: physicochemical
[12] = test system: Huh-7; assay: Cytotoxicity in human HuH7 cells assessed as cell viability after 72 hrs by CellTitre-glo luminescence assay; assay type: cell-based; settings: huh-7, 72 h
[13] = test system: Hepatitis C virus (isolate BK); assay: Inhibition of C-terminal 6xHis-tagged Hepatitis C virus genotype 1b BK NS5B Cdelta21 RNA dependent RNA polymerase L47Q/F101Y/[…] mutant expressed in Escherichia coli BL21(DE3) using radiolabelled CTP/5'-A(8)CG-3' as substrate/template assessed as inhibition of pCpG dimer formation at 0.016 to 10 uM
[14] = test system: RNA-directed RNA polymerase (Hepacivirus hominis), O39930 [C316N]; assay: Binding affinity to Hepatitis C virus genotype 1b NS5B Cdelta21 RNA dependent RNA polymerase 316N mutant assessed as dissociation half life at 0.6 uM by LC-MS/MS analysis; settings: Hepatitis C virus subtype 1b
Method in brief: (§2)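 NS5B∆21 GT1b 316N (10 uM) saturated with 12uM inhibitor to pre-form the complex, then diluted 20-fold into 10 uM of the competing Palm II inhibitor to block rebinding. Bound compound was separated from free by rapid size-exclusion filtration over time, and both inhibitors were quantified by LC-MS. Off-rates were fitted to a single or two-phase exponential to give t1/2.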

[15] = target: RNA-directed RNA polymerase (Hepacivirus hominis, UniProt O39930, C316N); assay: Inhibition of Hepatitis C virus genotype 1b NS5B Cdelta21 RNA dependent RNA polymerase 316N mutant using biotinylated polyC:oligoG/[alpha-P33]-GTP as template/substrate preincubated for 15 mins followed by template/substrate addition by scintillation proximity assay; design: species or system Hepatitis C virus subtype 1b
Method in brief: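 Isolated NS5B at 30 nM was preincubated with inhibitor for 15 min before reaction start. The IC50 was determined from the polymerase assay.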

[16] = test system: RNA-directed RNA polymerase (Hepacivirus hominis), O39930 [C316N]; assay: Binding affinity to Hepatitis C virus genotype 1b NS5B Cdelta21 RNA dependent RNA polymerase 316N mutant assessed as dissociation half life at 10 uM by LC-MS/MS analysis; settings: Hepatitis C virus subtype 1b; method in brief: as §2

Sequence of RNA-directed RNA polymerase (O39930 entry or part of it C316N): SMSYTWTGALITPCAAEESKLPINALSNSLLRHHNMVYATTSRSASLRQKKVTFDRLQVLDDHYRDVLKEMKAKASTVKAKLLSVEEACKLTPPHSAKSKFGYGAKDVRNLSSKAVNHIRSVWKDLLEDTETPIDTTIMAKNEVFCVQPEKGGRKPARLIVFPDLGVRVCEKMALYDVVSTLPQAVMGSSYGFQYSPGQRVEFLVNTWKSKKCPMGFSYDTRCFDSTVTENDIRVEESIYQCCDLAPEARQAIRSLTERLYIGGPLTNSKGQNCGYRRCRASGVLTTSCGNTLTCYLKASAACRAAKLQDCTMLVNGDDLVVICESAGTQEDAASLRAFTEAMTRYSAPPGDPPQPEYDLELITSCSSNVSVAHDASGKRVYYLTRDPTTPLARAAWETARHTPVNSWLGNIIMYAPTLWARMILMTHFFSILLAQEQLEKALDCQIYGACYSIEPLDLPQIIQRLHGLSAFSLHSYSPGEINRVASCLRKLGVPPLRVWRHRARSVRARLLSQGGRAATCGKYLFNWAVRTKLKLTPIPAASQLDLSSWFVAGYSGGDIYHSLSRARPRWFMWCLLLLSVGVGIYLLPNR
Sequence of RNA-directed RNA polymerase (Hepacivirus hominis), O39930 [C316N] (O39930 entry or part of it C316N): as above

| Structure (SMILES) | EC50 [1] [nM] | bioavailability [2] [%] | clearance [3] [mL/min/kg] | IC50 [4] [nM] | EC50 [5] [nM] | EC50 [6] [nM] | EC50 [7] [nM] | EC50 [8] [nM] | EC50 [9] [nM] | EC50 [10] [nM] | Stability [11] | Activity [12] | inhibition [13] | T1/2 [14] [h] | IC50 [15] [nM] | T1/2 [16] [h] |
| --- | --- | --- | --- | --- | --- | --- | --- | --- | --- | --- | --- | --- | --- | --- | --- | --- |
| CNC(=O)c1c(-c2ccc(F)cc2)oc2cc(N(Cc3ccc(B(O)O)cc3)S(C)(=O)=O)c(C3CC3)cc12 | 120 | < 3 | 36 | 32 | 13 | 2.6 | 2.7 |  |  |  |  |  |  |  |  |  |
| CNC(=O)c1c(-c2ccc(F)cc2)oc2cc(N(Cc3cc(F)c4c(c3)COB4O)S(C)(=O)=O)c(C3CC3)cc12 | 190 |  |  | 32 | 12 | 3.2 | 5.8 | 84 | 110 | 16 |  |  |  |  |  |  |
| CNC(=O)c1c(-c2ccc(F)cc2)oc2cc(N(C[C@@H]3COB(O)C3)S(C)(=O)=O)c(C3CC3)cc12 | 830 |  | 6.6 | 63 | 13 | 4.6 | 7.6 | 6.5 | 37 | 11 |  |  |  |  |  |  |
| CNC(=O)c1c(-c2ccc(F)cc2)oc2cc(N(Cc3cccc(B(O)O)c3)S(C)(=O)=O)c(C3CC3)cc12 |  |  |  | 30 | 120 | 6.9 | 8.8 |  |  |  |  |  |  |  |  |  |
| CNC(=O)c1c(-c2ccc(F)cc2)oc2cc(N(CC3CCB(O)OC3)S(C)(=O)=O)c(C3CC3)cc12 (racemic) |  |  |  | 63 | 56 | 6.4 | 9.7 |  |  |  | Stable | Non-toxic |  |  |  |  |
| CNC(=O)c1c(-c2ccc(F)cc2)oc2cc(N(Cc3ccc4c(c3)CCOB4O)S(C)(=O)=O)c(C3CC3)cc12 | 350 |  |  | 40 | 9 | 4.2 | 7 |  |  |  |  |  |  |  |  |  |
| CNC(=O)c1c(-c2ccc(F)cc2)oc2cc(N(Cc3ccc(P(=O)(O)O)cc3)S(C)(=O)=O)c(C3CC3)cc12 |  |  |  | 20 | > 5000 | 760 | 2200 |  |  |  |  |  |  |  |  |  |
| CNC(=O)c1c(-c2ccc(F)cc2)oc2cc(N(CCC3OB(O)c4ccccc43)S(C)(=O)=O)c(C3CC3)cc12 (racemic) | 790 |  |  | 32 | 12 | 3.5 | 7.4 |  |  |  |  |  |  |  |  |  |
| CNC(=O)c1c(-c2ccc(F)cc2)oc2cc(N(Cc3ccc(S(=O)(=O)O)cc3)S(C)(=O)=O)c(C3CC3)cc12 |  |  |  | 16 | > 5000 | 1800 | > 5000 |  |  |  |  |  |  |  |  |  |
| CNC(=O)c1c(-c2ccc(F)cc2)oc2cc(N(Cc3ccc(B(O)O)c(F)c3)S(C)(=O)=O)c(C3CC3)cc12 | 3.2 |  |  | 50 | 1.9 | 1.7 | 3 | 4.2 | 3.8 | 1.4 |  |  | Active | 4.3 | 130 |  |
| CNC(=O)c1c(-c2ccc(F)cc2)oc2cc(N(CC3CCOB(O)C3)S(C)(=O)=O)c(C3CC3)cc12 (racemic) |  |  |  | 80 | 38 | 3.7 | 9.1 |  |  |  | Stable | Non-toxic |  |  |  |  |
| CNC(=O)c1c(-c2ccc(F)cc2)oc2cc(N(Cc3ccccc3)S(C)(=O)=O)c(C3CC3)cc12 |  |  |  | 50 | 440 | 18 | 58 |  |  |  |  |  |  |  |  |  |
| CNC(=O)c1c(-c2ccc(F)cc2)oc2cc(N(Cc3ccc4c(c3)B(O)OC4)S(C)(=O)=O)c(C3CC3)cc12 |  |  |  | 32 | 64 | 4.9 | 7.4 |  |  |  |  |  |  |  |  |  |
| CNC(=O)c1c(-c2ccc(F)cc2)oc2cc(N(CCO)S(C)(=O)=O)c(C3CC3)cc12 [NESBUVIR] | 1900 |  |  | 40 | 100 | 18 | 27 | 1300 | 2500 | 420 |  |  |  |  | 160 | 1.7 |
| CNC(=O)c1c(-c2ccc(F)cc2)oc2cc(N(CC3COB(O)C3)S(C)(=O)=O)c(C3CC3)cc12 (racemic) |  |  |  | 50 | 7.6 | 2.8 | 2.9 |  |  |  | Stable | Non-toxic |  |  |  |  |
| CNC(=O)c1c(-c2ccc(F)cc2)oc2cc(N(CC3CCB(O)O3)S(C)(=O)=O)c(C3CC3)cc12 (racemic) |  |  |  | 100 | 52 | 6.5 | 8.8 |  |  |  | Stable | Non-toxic |  |  |  |  |
| CNC(=O)c1c(-c2ccc(F)cc2)oc2cc(N(Cc3ccc4c(c3)COB4O)S(C)(=O)=O)c(C3CC3)cc12 |  |  |  | 40 | 16 | 2.7 | 9.5 |  |  |  |  |  |  |  |  |  |
| CCOP(=O)(OCC)c1ccc(CN(c2cc3oc(-c4ccc(F)cc4)c(C(=O)NC)c3cc2C2CC2)S(C)(=O)=O)cc1 |  |  |  | 100 | 480 | 20 | 36 |  |  |  |  |  |  |  |  |  |
| CNC(=O)c1c(-c2ccc(F)cc2)oc2cc(N(C[C@H]3COB(O)C3)S(C)(=O)=O)c(C3CC3)cc12 |  |  | 32 | 50 | 11 | 2.9 | 5.3 |  |  |  | Stable | Non-toxic |  |  |  |  |
| CNC(=O)c1c(-c2ccc(F)cc2)oc2cc(N(CCC3COB(O)C3)S(C)(=O)=O)c(C3CC3)cc12 (racemic) |  |  |  | 50 | 5.6 | 3.1 | 6.1 |  |  |  | Stable | Non-toxic |  |  |  |  |
| CNC(=O)c1c(-c2ccc(F)cc2)oc2cc(N(Cc3ccc(B(O)O)c(OC)c3)S(C)(=O)=O)c(C3CC3)cc12 |  |  |  | 100 | 50 | 3.6 | 12 |  |  |  |  |  |  |  |  |  |
| CNC(=O)c1c(-c2ccc(F)cc2)oc2cc(N(Cc3ccc(B(O)O)c(C)c3)S(C)(=O)=O)c(C3CC3)cc12 |  |  |  | 80 | 5.4 | 2.2 | 4.8 |  |  |  |  |  |  |  |  |  |
| CNC(=O)c1c(-c2ccc(F)cc2)oc2cc(N(Cc3cccc4c3COB4O)S(C)(=O)=O)c(C3CC3)cc12 |  |  |  | 32 | 110 | 4.9 | 17 |  |  |  |  |  |  |  |  |  |
| CNC(=O)c1c(-c2ccc(F)cc2)oc2cc(N(Cc3ccc(C(=O)O)cc3)S(C)(=O)=O)c(C3CC3)cc12 |  |  |  | 25 | 3200 | 150 | 290 |  |  |  |  |  |  |  |  |  |
| CNC(=O)c1c(-c2ccc(F)cc2)oc2cc(N(CC3=CB(O)OC3)S(C)(=O)=O)c(C3CC3)cc12 |  |  |  | 50 | 13 | 1.9 | 9.6 |  |  |  | Stable | Non-toxic |  |  |  |  |
| CNC(=O)c1c(-c2ccc(F)cc2)oc2cc(N(CCOCB(O)O)S(C)(=O)=O)c(C3CC3)cc12 |  |  | 25 | 40 | 3.9 | 3.2 | 6.7 |  |  |  |  |  |  |  |  |  |

From ChEMBL document CHEMBL3120133, “Discovery of a potent boronic acid derived inhibitor of the HCV RNA-dependent RNA polymerase” (J Med Chem, 2014)
